A selection: hits, their analogues and other compounds. The true share with any hit is near 1.6%.
Tb MetRS inh: T. brucei MetRS inhibitors, primary screen, biochemical, luminescence; purified T. brucei MetRS, ATP depletion, Kinase-Glo luminescence; methionyl-tRNA synthetase (Trypanosoma brucei brucei); inhibition, % at 11.9 µM; AID 624268, 2012; 360,000 tested, 0.4% active;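 active means inhibition above a per-plate cutoff of the control wells' mean inhibition plus 3 SD, cut at about 5.5% in these data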;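 further: 0% = DMSO wells median and 100% = median of wells with control inhibitor compound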
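Test system: purified T. brucei MetRS enzyme. Also added: ATP, methionine and E. coli bulk tRNA substrates. Compound: 11.9 µM single point. Schedule: 15 min enzyme-compound preincubation, 2 h reaction, 10 min detection, 25 °C. Signal: luciferase luminescence of residual ATP, Kinase-Glo. Evaluation: percent inhibition versus plate control medians. Controls: DMSO wells, low control.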
eIF4E 4G PPI: eIF4E–eIF4G protein interaction inhibitors, primary screen, biochemical, uHTS, TR-FRET, eIF4GI fragment. Eukaryotic translation initiation factor 4E (Mus musculus) + Eukaryotic translation …. TR-FRET eIF4E-eIF4GI(517-606) binding, 2 h. inhibition, % at 21.7 µM. 220,000 tested, 0.37% active. AID 782, 2007;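 further: 0% = full FRET control wells and 100% = background wells lacking eIF4GI fragment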
SUMO HTRF inh: inhibitors of in vitro SUMOylation cascade, primary screen, biochemical, HTRF, uHTS | SUMO-conjugating enzyme UBC9 (Homo sapiens), P63279 | AID 2006, 2009 | HTRF SUMOylation assay, SAE1/SAE2 + UBC9 | inhibition, % at 35 µM | 290,000 tested, 0.36% active; in the data active means inhibition above about 50%, passing the limit was not always enough
14-3-3 Bad inh: inhibitors of 14-3-3 zeta/Bad binding, primary screen, biochemical, TR-FRET, bovine 14-3-3 zeta. TR-FRET 14-3-3zeta/Dy647-pBad peptide displacement, 1 h. inhibition, % at 21.7 µM. 220,000 tested, 0.71% active;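 active means inhibition above about 70%, limit read from the data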;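 further: 0% = full 14-3-3 plus peptide FRET controls and 100% = background without 14-3-3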
p47phox inh: p47phox/p22phox peptide binding inhibitors, primary screen, biochemical, uHTS, NADPH oxidase regulatory subunit; AID 1274, 2008; inhibition, % at 24.7 µM; fluorescence polarization, 2 h; Neutrophil cytosol factor 1 (Homo sapiens), P14598; 220,000 tested, 0.53% active;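 further: 0% = p47phox with labelled peptide and 100% = labelled peptide alone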
p97 inhibitor: inhibitors of human p97 ATPase, primary screen, biochemical; Transitional endoplasmic reticulum ATPase (Homo sapiens), P55072; recombinant p97 ATPase, Kinase-Glo ATP luminescence, 3 h; inhibition, % at 8 µM; 220,000 tested, 0.42% active; in the data active means inhibition above about 15%;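 further: 0% = DMSO vehicle and 100% = wells lacking enzyme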
* marks the source's active call; other numbers are inactive results; x = not tested or not shown; [ ] = another dose, or the depositor's remark.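 How the source made its calls, unless noted: active means inhibition above about 30% (limit read from the data); inactive means the rest.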

SMILES	Tb MetRS inh	eIF4E 4G PPI	SUMO HTRF inh	14-3-3 Bad inh	p47phox inh	p97 inhibitor
CCC1=[N+](C)CCn2c(C)ccc21	0	2	19	77*[fluorescence artefact?]	-7	3
CCCCCN(C(=O)NC(=O)Nc1ccc(C)cc1)S(=O)(=O)c1ccccc1	0	-4	-9	2	-9	2
COc1ccc(/C=C\C(=O)c2c(O)ccc3c(C)cc(=O)oc23)cc1OC	1	7	18	-2	-28	4
COCCCNCC(=O)c1c(N)n(Cc2ccccc2)c(=O)n(C)c1=O	-1	9	25	75*	-7	1
Cc1ccc(N2CCN(C(=O)C(=O)c3cccc(Br)c3)CC2)cc1	-1	x	x	x	x	x
CCCCOc1nc2ccccc2nc1C(C#N)S(=O)(=O)c1ccccc1 (centres undefined)	-1	4	7	72*	-14	6
CN(C)c1ccc(/C=c2\sc3nc(-c4ccccc4)nn3c2=O)cc1	x	-33	-12	8	42*	5
O=C(COc1ccc(Br)cc1F)NC1CC1	0	x	x	x	x	x
CCOC(=O)c1sc2nc3c(SCCC(=O)O)cc(C(=O)c4cc(OC)ccc4O)cn3c(=O)c2c1C	0	57*	74*	64	-17	-6
CN(C)CCNC(=O)C(=O)C1C(=O)Nc2ccccc21 (centres undefined)	x	4	4	-2	0	-1
COc1ccc(CNC(=O)COC(=O)CCCOc2ccc(Cl)cc2Cl)cc1OC	1	-4	-20	6	5	-1
N#C/C(=C\c1ccc(OC(=O)c2ccc(Br)s2)cc1)c1nc2ccccc2[nH]1	-1	34*	10	61	5	4
S=C(NCCSCc1c(Cl)cccc1Cl)Nc1ccccc1	0	0	15	-24	-3	1
CCN(CC)c1ccc(/C=N/NC(=O)CNC(=O)C2COc3ccccc3O2)c(O)c1 (centres undefined)	-1	x	51*	x	x	x
O=C(Cc1nc2ccccc2[nH]c1=O)c1ccccc1	-1	2	10	-4	-84	1
COc1ccc(S(=O)(=O)N(c2onc(C)c2Cl)S(=O)(=O)c2ccc(OC)c(OC)c2)cc1OC	0	-2	10	78*	-7	1
COc1ccc(C(=O)COC(=O)c2ccc(OC)c(OC)c2)cc1OC	-1	1	8	3	96*	-1
O=c1c2ccccc2sn1-c1cc(S(=O)(=O)N2CCOCC2)ccc1N1CCOCC1	0	71*	17	74*	74*	1
Cc1ccc(C(=O)NC2CCN(S(=O)(=O)c3ccccc3F)CC2)cc1	-1	x	4	x	x	x
N#Cc1ccc(-c2csc(NC3=NCCCCC3)n2)cc1	-2	53*[fluorescence artefact?]	16	12	-11	1
Cc1ccc(CNC(=O)COC(=O)CCCOc2ccc(Cl)cc2Cl)cc1	0	13	13	-6	72*	0
Cc1ccc(C(=O)NCCN2CCC(n3c(=O)[nH]c4ccccc43)CC2)cc1C	-1	x	x	x	x	x
O=C(c1ccncc1)N1CCN(C(=O)c2cccs2)CC1	1	-3	13	-2	-19	-4
CCCn1c(=O)[nH]c(=O)c2c1nc(-c1ccc3c(c1)OCCO3)n2CCN1CCOCC1	-1	2	28	72*	-7	4
COC(=O)Cn1c2ccccc2c2nc(C)sc21	0	-13	-1	-15	-11	0
O=C(CSc1ccc(-c2ccco2)nn1)c1cccc([N+](=O)[O-])c1	0	0	73*	-8	-6	6
CN(C)/C=N/c1nc2nccc(-c3cccc(Cl)c3)n2n1	-1	11	50*	-1	-9	5
Nc1nc(N2CCN(c3ccccc3)CC2)n[nH]1	-1	1	22	72*	-2	1

High-throughput results: PubChem, several laboratories
